Measured values reported in ChEMBL document CHEMBL1121696, “Antimicrobial 3-methyleneflavanones” (1981).
Values after ≈ are worked out from the molar mass of the structure shown.

How the values were obtained:
[1] = tested on: Staphylococcus aureus; experiment: Compound was tested for its antimicrobial activity against Staphylococcus aureus (9-195); type: functional
Procedure, shortened: (§1)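 Agar dilution MIC. Stocks and twofold serial dilutions in DMF or 50% aqueous DMF were mixed 1:100 into molten Eugon agar, giving final 100, 50, 25, 12.5, 6.2, 3.1 mcg/mL (further dilutions sometimes) and ≤1% DMF. Inocula came from 24 h Eugon agar slants at 32 °C, suspended at 10⁶ cells/mL and applied with a Steers replicator. MIC (lowest concentration inhibiting growth) was read after 24 h at 32 °C.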

[2] = tested on: Clostridium acetobutylicum; experiment: Compound was tested for its antimicrobial activity against Clostridium acetobutylicum (ATCC 824); type: functional
Procedure, shortened: (§2)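 Anaerobic bacteria were grown 72 h at 32 °C in fluid thioglycollate medium and used undiluted to inoculate, by Steers replicator, Eugon agar containing serial twofold compound dilutions made in DMF or 50% aqueous DMF (final 100 to 3.1 mcg/mL, ≤1% DMF). MIC was read after 72 h of anaerobic incubation (Gas-Pak jar) at 37 °C.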

[3] = tested on: Staphylococcus aureus; experiment: Compound was tested for its antimicrobial activity against Staphylococcus aureus (NRRL B2747); type: functional; procedure, shortened: as §1
[4] = tested on: Staphylococcus aureus; experiment: Compound was tested for its antimicrobial activity against Staphylococcus aureus (ATCC 6538); type: functional; procedure, shortened: as §1
[5] = Compound was tested for its antimicrobial activity against Sarcina subflava (ATCC 7468); type: functional; procedure, shortened: as §1
[6] = tested on: Staphylococcus epidermidis; experiment: Compound was tested for its antimicrobial activity against Staphylococcus epidermidis (ATCC 12228); type: functional; procedure, shortened: as §1
[7] = tested on: Staphylococcus aureus; experiment: Compound was tested for its antimicrobial activity against Staphylococcus aureus (ATCC 151); type: functional; procedure, shortened: as §1
[8] = tested on: Enterococcus; experiment: Compound was tested for its antimicrobial activity against Enterococcus (9-25)
[9] = tested on: Cutibacterium acnes; experiment: Compound was tested for its antimicrobial activity against Propionibacterium acnes (ATCC 6919); type: functional; procedure, shortened: as §2
[10] = tested on: Enterococcus faecalis; experiment: Compound was tested for its antimicrobial activity against Streptococcus faecalis (ATCC 10541); type: functional; procedure, shortened: as §1
[11] = tested on: Bacillus subtilis; experiment: Compound was tested for its antimicrobial activity against Bacillus subtilis (ATCC 6633); type: functional; procedure, shortened: as §1
[12] = tested on: Staphylococcus aureus; experiment: Compound was tested for its antimicrobial activity against Staphylococcus aureus (9-267); type: functional; procedure, shortened: as §1
[13] = tested on: Trichophyton benhamiae; experiment: Compound was tested for the antimicrobial activity against Trichophyton mentagrophytes (ATCC 4807); Range is 12.5-25; type: functional, Arthroderma benhamiae
Procedure, shortened: (§3)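 Spores came from Eugon agar slants grown 1 week at 32 °C, suspended at 10⁶/mL in Eugon broth or saline, and applied by Steers replicator. The lowest inhibitory concentration was read after 48-72 h at 32 °C.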

[14] = tested on: Candida albicans; experiment: Compound was tested for the antimicrobial activity against Candida albicans (ATCC 10231, NRRL Y-477); Range is 100 to >100; type: functional; procedure, shortened: as §1
[15] = tested on: Candida albicans; experiment: Compound was tested for the antimicrobial activity against Candida albicans (ATCC 10231, NRRL Y-477); Range is 25 to >100; type: functional; procedure, shortened: as §1
[16] = tested on: Enterococcus faecalis; experiment: Antimicrobial activity against Streptococcus faecalis (ATCC 10541); type: functional; procedure, shortened: as §1
[17] = tested on: Trichophyton benhamiae; experiment: Compound was tested for the antimicrobial activity against Trichophyton mentagrophytes (ATCC 4807); Range is 6.2-25; type: functional, Arthroderma benhamiae; procedure, shortened: as §3
[18] = tested on: Aspergillus niger; experiment: Antimicrobial activity against Aspergillus niger (ATCC 16404); type: functional; procedure, shortened: as §3
[19] = tested on: Staphylococcus aureus; experiment: Antimicrobial activity against Staphylococcus aureus (ATCC 6538, NRRL B2747); Range is <3.1-6.2; type: functional; procedure, shortened: as §1
[20] = tested on: Candida albicans; experiment: Compound was tested for the antimicrobial activity against Candida albicans (ATCC 10231, NRRL Y-477); Range is 12.5-100; type: functional; procedure, shortened: as §1
[21] = tested on: Staphylococcus aureus; experiment: Compound was tested for the antimicrobial activity against Staphylococcus aureus (ATCC 6538, NRRL B2747); Range is 6.2-12.5; type: functional; procedure, shortened: as §1
[22] = tested on: Trichophyton benhamiae; experiment: Compound was tested for the antimicrobial activity against Trichophyton mentagrophytes (ATCC 4807); Range is <3.1-12.5; type: functional, Arthroderma benhamiae; procedure, shortened: as §3
[23] = tested on: Enterococcus faecalis; experiment: Compound was tested for the antimicrobial activity against Streptococcus faecalis (ATCC 10541); Range is 25-50; type: functional; procedure, shortened: as §1
[24] = tested on: Trichophyton benhamiae; experiment: Compound was tested for the antimicrobial activity against Trichophyton mentagrophytes (ATCC 4807); Range is <3.1-6.2; type: functional, Arthroderma benhamiae; procedure, shortened: as §3
[25] = tested on: Staphylococcus aureus; experiment: Compound was tested for its antimicrobial activity against Staphylococcus aureus(9-195); type: functional; procedure, shortened: as §1
[26] = tested on: Staphylococcus aureus; experiment: Compound was tested for its antimicrobial activity against Staphylococcus aureus(9-267); type: functional; procedure, shortened: as §1
[27] = tested on: Staphylococcus aureus; experiment: Compound was tested for the antimicrobial activity against Staphylococcus aureus (ATCC 6538, NRRL B2747); Range is 0.25-0.5; type: functional; procedure, shortened: as §1
[28] = tested on: Trichophyton benhamiae; experiment: Antimicrobial activity against Trichophyton mentagrophytes (ATCC 4807); type: functional, Arthroderma benhamiae; procedure, shortened: as §3
[29] = tested on: Candida albicans; experiment: Compound was tested for the antimicrobial activity against Candida albicans (ATCC 10231, NRRL Y-477); Range is 50 to >100; type: functional; procedure, shortened: as §1
[30] = tested on: Staphylococcus aureus; experiment: Antimicrobial activity against Staphylococcus aureus (ATCC 6538, NRRL B2747); type: functional; procedure, shortened: as §1
[31] = tested on: Candida albicans; experiment: Antimicrobial activity against Candida albicans (ATCC 10231, NRRL Y-477); type: functional; procedure, shortened: as §1
[32] = tested on: Trichophyton benhamiae; experiment: Compound was tested for the antimicrobial activity against Trichophyton mentagrophytes (ATCC 4807); Range is 100 to >100; type: functional, Arthroderma benhamiae; procedure, shortened: as §3
[33] = tested on: Trichophyton benhamiae; experiment: Compound was tested for the antimicrobial activity against Trichophyton mentagrophytes (ATCC 4807); Range is 50 to >100; type: functional, Arthroderma benhamiae; procedure, shortened: as §3
[34] = tested on: Staphylococcus aureus; experiment: Compound was tested for the antimicrobial activity against Staphylococcus aureus (ATCC 6538, NRRL B2747); Range is 50-100; type: functional; procedure, shortened: as §1

Compound: Oc1c(Cl)cc(Cl)c(Cl)c1Cc1c(O)c(Cl)cc(Cl)c1Cl [HEXACHLOROPHENE]
- MIC [1]: 1 µg/mL (≈ 2.46 µM)
- MIC [2]: 0.06 µg/mL (≈ 0.147 µM)
- MIC [3]: 0.5 µg/mL (≈ 1.23 µM)
- MIC [4]: 0.5 µg/mL (≈ 1.23 µM)
- MIC [5]: 0.06 µg/mL (≈ 0.147 µM)
- MIC [6]: 0.5 µg/mL (≈ 1.23 µM)
- MIC [7]: 0.5 µg/mL (≈ 1.23 µM)
- MIC [8]: 1 µg/mL (≈ 2.46 µM)
- MIC [9]: 0.06 µg/mL (≈ 0.147 µM)
- MIC [10]: 0.125 µg/mL (≈ 0.307 µM)
- MIC [11]: 0.125 µg/mL (≈ 0.307 µM)
- MIC [12]: 1 µg/mL (≈ 2.46 µM)

Compound: C=C1C(=O)c2ccccc2OC1(c1ccccc1)c1ccncc1 (stereo unspecified)
- MIC [13]: 12.5 µg/mL (≈ 39.9 µM)
- MIC [14]: > 100 µg/mL

Compound: C=C1C(=O)c2ccccc2OC1c1ccc2ccccc2c1 (stereo unspecified)
- MIC [15]: > 25 µg/mL
- MIC [16]: 50 µg/mL (≈ 175 µM)
- MIC [17]: 6.2 µg/mL (≈ 21.7 µM)
- MIC [18]: > 100 µg/mL
- MIC [19]: < 3.1 µg/mL

Compound: C=C1C(=O)c2ccccc2OC1c1ccc(C#N)cc1 (stereo unspecified)
- MIC [17]: 6.2 µg/mL (≈ 23.7 µM)

Compound: CN(C)CC1C(=O)c2ccccc2OC1c1ccccc1 (stereo unspecified)
- MIC [20]: 12.5 µg/mL (≈ 44.4 µM)
- MIC [21]: 6.2 µg/mL (≈ 22 µM)
- MIC [22]: < 3.1 µg/mL

Compound: C=C1C(=O)c2ccccc2OC1c1ccc(Cl)cc1Cl (stereo unspecified)
- MIC [17]: 6.2 µg/mL (≈ 20.3 µM)
- MIC [23]: 25 µg/mL (≈ 81.9 µM)

Compound: C=C1C(=O)c2ccccc2OC1c1ccc(C)cc1 (stereo unspecified)
- MIC [24]: < 3.1 µg/mL

Compound: C=C1C(=O)c2ccccc2OC1(c1ccccc1)c1ccccc1
- MIC [3]: 0.5 µg/mL (≈ 1.6 µM)
- MIC [6]: 0.25 µg/mL (≈ 0.8 µM)
- MIC [16]: 0.78 µg/mL (≈ 2.5 µM)
- MIC [25]: 0.5 µg/mL (≈ 1.6 µM)
- MIC [26]: 0.5 µg/mL (≈ 1.6 µM)
- MIC [27]: 0.25 µg/mL (≈ 0.8 µM)
- MIC [7]: 0.25 µg/mL (≈ 0.8 µM)
- MIC [28]: > 100 µg/mL
- MIC [8]: 1 µg/mL (≈ 3.2 µM)
- MIC [9]: 3.1 µg/mL (≈ 9.92 µM)
- MIC [10]: 1 µg/mL (≈ 3.2 µM)
- MIC [11]: 0.25 µg/mL (≈ 0.8 µM)

Compound: C=C1C(=O)c2ccccc2OC1c1ccc(OC)cc1 (stereo unspecified)
- MIC [29]: > 50 µg/mL
- MIC [13]: 12.5 µg/mL (≈ 46.9 µM)

Compound: CN(C)CC1(C)C(=O)c2ccccc2OC1c1ccccc1 (stereo unspecified)
- MIC [30]: > 50 µg/mL
- MIC [31]: > 50 µg/mL
- MIC [16]: > 50 µg/mL
- MIC [18]: > 50 µg/mL
- MIC [28]: > 50 µg/mL

Compound: C=C(CC)C(=O)c1ccc(OCC(=O)O)c(Cl)c1Cl [ETHACRYNIC ACID]
- MIC [30]: > 100 µg/mL
- MIC [31]: > 100 µg/mL
- MIC [16]: > 100 µg/mL
- MIC [18]: > 100 µg/mL
- MIC [28]: > 100 µg/mL

Compound: C=C1C(=O)c2cc(Br)ccc2OC1c1ccccc1 (stereo unspecified)
- MIC [30]: 50 µg/mL (≈ 159 µM)
- MIC [31]: > 100 µg/mL
- MIC [16]: > 100 µg/mL
- MIC [18]: > 100 µg/mL
- MIC [32]: > 100 µg/mL

Compound: C=C1C(=O)c2ccccc2SC1c1ccccc1 (stereo unspecified)
- MIC [31]: > 100 µg/mL
- MIC [16]: > 100 µg/mL
- MIC [33]: > 50 µg/mL
- MIC [34]: 50 µg/mL (≈ 198 µM)
- MIC [18]: > 100 µg/mL

Compound: C=C1C(=O)c2cc(C)ccc2OC1c1ccccc1 (stereo unspecified)
- MIC [28]: 6.2 µg/mL (≈ 24.8 µM)
